# Reference: ChEMBL document CHEMBL2385024, “Antiviral alkaloids produced by the mangrove-derived fungus Cladosporium sp. PJX-41” (J Nat Prod, 2013)
# System: Influenza A virus
# Test: Antiviral activity against Influenza A virus H1N1 infected in dog MDCK cells after 48 hrs by CPE inhibition assay
# Type: functional, organism-based
# Summary of the method: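 CPE-inhibition format against influenza A (H1N1), with ribavirin run in parallel as the positive control; activity is expressed as IC50.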
row,SMILES,IC50 [µM]
1,CC(C)=C1NC(=O)[C@@H](C[C@]2(O)c3ccccc3N3C(=O)[C@H](C)N[C@H]32)n2c1nc1ccccc1c2=O,82
2,O=C1N[C@H]2c3[nH]c4ccccc4c3C[C@@H]1n1c2nc2ccccc2c1=O,> 200
3,O=C1N[C@@H](O)c2nc3ccccc3c(=O)n2[C@@H]1Cc1c[nH]c2ccccc12,100
4,O=C1NC(=O)[C@@H](Cc2c[nH]c3ccccc23)n2c1nc1ccccc1c2=O,100
5,O=C1NC(=O)[C@H](Cc2c[nH]c3ccccc23)n2c1nc1ccccc1c2=O,85
6,CC(C)=C1NC(=O)[C@@H](C[C@]2(O)c3ccccc3N3C(=O)C(C)(C)N[C@H]32)n2c1nc1ccccc1c2=O,100
7,CC(=O)O[C@@H](c1nc2ccccc2c(=O)n1[C@@H]1C[C@]2(OC1=O)c1ccccc1N1C(=O)C(C)(C)N(O)[C@H]12)C(C)C,100
8,O=C1N[C@@H]2c3nc4ccccc4c(=O)n3[C@H]1CC21c2ccccc2N2C(=O)[C@@H]3CCCN3[C@H]21 (stereo not given in full),82
9,O=C1NCc2nc3ccccc3c(=O)n2[C@@H]1Cc1c[nH]c2ccccc12,100
10,CC(C)[C@H]1NC(=O)[C@@H](C[C@]2(O)C(=O)Nc3ccccc32)n2c1nc1ccccc1c2=O [CLADOQUINAZOLINE],100
11,CC(=O)O[C@H](c1nc2ccccc2c(=O)n1[C@@H]1C[C@]2(OC1=O)c1ccccc1N1C(=O)[C@H](C)N[C@H]12)C(C)C [DEOXYNORTRYPTOQUIVALINE],87
12,CC(=O)O[C@H](c1nc2ccccc2c(=O)n1[C@@H]1C[C@]2(OC1=O)c1ccccc1N1C(=O)C(C)(C)N[C@H]12)C(C)C [DEOXYTRYPTOQUIVALINE],85
13,CC(C)[C@@H]1NC(=O)[C@@H](C[C@]2(O)C(=O)Nc3ccccc32)n2c1nc1ccccc1c2=O [EPI-CLADOQUINAZOLINE],100
14,NC(=O)c1ncn([C@@H]2O[C@H](CO)[C@@H](O)[C@H]2O)n1 [RIBAVIRIN],87
15,CC(=O)O[C@H](c1nc2ccccc2c(=O)n1[C@@H]1C[C@]2(OC1=O)c1ccccc1N1C(=O)C(C)(C)N(O)[C@H]12)C(C)C [TRYPTOQUIVALINE],89
